Results published in article PMC6422976 (Osteoporosis International, 2018).

What was measured:
[1] = Safety: treatment emergent adverse events in healthy women; assay type: in vivo, human; settings: single 20 μg s.c.; for TEAE: General disorders and administration site conditions: number of subjects (%)
Outline: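 Healthy women received single 20 μg/80 μL s.c. injections in each cross-over period. Monitoring covered physical examinations, vital signs, ECGs, pulse oximetry, adverse events, injection-site reactions and clinical laboratory tests. Adverse events in the washout were assigned to the preceding treatment. Results were summarised per treatment arm as subject counts; Fisher's exact test.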

serum calcium = test: Serum calcium; assay type: in vivo, human; settings: for Serum-corrected calcium Cmax, mean / Serum-corrected calcium tmax, mean / Serum-corrected calcium AUC0-tlast, geom. mean / Serum-corrected calcium Cmax, geom. mean / Serum-corrected calcium AUC0-tlast, median / Serum-corrected calcium Cmax, median / Serum-corrected calcium tmax, median: single 20 μg/80 μL s.c. injection, healthy women, N = 53; for Serum-corrected calcium Cmax, mean / Serum-corrected calcium tmax, mean: arithmetic mean; for Serum-corrected calcium AUC0-tlast, geom. mean / Serum-corrected calcium Cmax, geom. mean: geometric mean
Outline: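 Serum drawn within 2.5 h before dosing and at 120, 180 and 240 min and 6, 8 and 12 h after a single 20 μg/80 μL s.c. dose. Total calcium measured photometrically via the NM-BAPTA complex under alkaline conditions (LLOQ 0.8 mg/dl). Values albumin-corrected as Ca (mmol/L) + ((40 − ALB (g/L)) × 0.02). AUC0-tlast, Cmax and tmax calculated.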

[2] = Comparative single-dose PK of teriparatide; assay type: in vivo, human; settings: for tlast / Cmax / tmax / AUC0-tlast: single 20 μg/80 μL s.c. dose, N = 51; for tlast: AM ± SD; for Cmax: ELISA; for Cmax / AUC0-tlast: GM (GCV%); for tmax: Median (Minimum, Maximum); for AUC0-tlast: abdomen, PTH(1-34) ELISA
Outline: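 Randomised, double-blind, two-period, two-sequence cross-over in healthy women aged 18–55 y (BMI 18.5–27.0 kg/m2). Single 20 μg/80 μL s.c. abdominal injection of test or reference teriparatide at hour 0, with a 24 h washout. Plasma sampled pre-dose and at 10–240 min. High-sensitivity human PTH(1-34) ELISA. Non-compartmental parameters; ANOVA on ln values; geometric mean test/reference ratios with 94.12% CI (α 0.0294, two-stage design).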

[3] = after at least 12 months of treatment, 20 μg daily s.c. doses; cited from earlier work
[4] = RGB-10/reference, two-stage design
[5] = RGB-10/reference, two-stage design, acceptance range 80.00–125.00%
[6] = geometric mean ratio = 100 * (RGB-10/reference)
[7] = geometric least-squares mean from ANOVA, single 20 μg s.c., healthy women

Substance | TEAE: General disorders and administration site conditions [1] | Serum-corrected calcium Cmax, mean (serum calcium) [mmol/L] | Serum-corrected calcium tmax, mean (serum calcium) [h] | Serum-corrected calcium AUC0-tlast, geom. mean (serum calcium) [mmol·h/L] | Serum-corrected calcium Cmax, geom. mean (serum calcium) [mmol/L] | Serum-corrected calcium AUC0-tlast, median (serum calcium) [mmol·h/L] | Serum-corrected calcium Cmax, median (serum calcium) [mmol/L] | Serum-corrected calcium tmax, median (serum calcium) [h] | tlast ([2]; healthy women) [h] | Cmax ([2]; healthy women) | tmax ([2]; healthy women) | AUC0-tlast ([2]; healthy women) | further results
teriparatide [RGB-10] | 13 (24%) | 2.35 | 5.21 | 27.59 | 2.35 | 27.56 | 2.34 | 6.00 | 2.49 ± 0.729 | 82.4 (40.1%) pg/mL | 0.334 (0.166, 0.585) h | 91.8 (40.9%) pg*h/mL | serious adverse events (SAEs) [1]: no SAEs observed; 95% CIs of the GMR of corrected calcium (serum calcium; RGB-10/reference): 99–101%; GMR of serum calcium AUC (serum calcium; RGB-10/reference): 99.93%; GMR of serum calcium Cmax (serum calcium; RGB-10/reference): 99.87%; median difference of serum calcium tmax (serum calcium; RGB-10 versus reference): 0.001; bioequivalence conclusion ([2]; 94.12% CIs of GMRs of AUC0-tlast and Cmax within 80–125%): bioequivalent; 94.12% CI of GMR, AUC0-inf [2, 4]: 83.75–96.33%; 94.12% CI of GMR, t1/2 [2, 4]: 83.28–100.29%; 94.12% CI of GMR, AUC0-tlast [2, 5]: 85.20–98.60%; 94.12% CI of GMR, Cmax [2, 5]: 85.51–99.52%; extent, total extent and peak teriparatide exposure (AUC0-tlast, AUC0-inf, Cmax) lower than for the reference ([2]; based on GMR, plasma): 8 to 10%; GMR% AUC0-inf [2, 6]: 89.82%; GMR% AUC0-tlast [2, 6]: 91.66%; GMR% Cmax [2, 6]: 92.25%; GMR% t1/2 [2, 6]: 91.39%; half-life shorter than for the reference ([2]; in vivo): 9%; mean CL/F higher than for the reference product ([2]; in vivo): approximately 13%; mean Vz/F compared with the reference ([2]; in vivo): similar
teriparatide [Reference, reference compound] | 8 (15%) | 2.35 | 5.03 | 27.61 | 2.35 | 27.56 | 2.34 | 6.00 | 2.58 ± 0.707 | 89.2 (37.1%) pg/mL | 0.417 (0.167, 0.667) h | 99.0 (35.0%) pg*h/mL | patients with anti-teriparatide antibodies [3]: 2.8%; AUC0-inf, geometric LSM [2, 7]: 0.11566 ng·h/mL; AUC0-tlast, geometric LSM [2, 7]: 0.10086 ng·h/mL; Cmax, geometric LSM [2, 7]: 0.09018 ng/mL; t1/2, geometric LSM [2, 7]: 0.72 h
